Experimental data: ChEMBL document CHEMBL3045276, “Synthesis and biological activity of some novel trifluoromethyl-substituted 1,2,4-triazole and bis(1,2,4-triazole) Mannich bases containing piperazine rings” (2010)

Tests used:
Type in all cases: functional
Echinochloa crus-galli [1] = assay: Herbicidal activity against Echinochloa crus-galli (barnyard grass) assessed as inhibition of seedling growth at 100 ug/mL at 28 degC
Summary of the method: (§1)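 Ten barnyardgrass seeds placed in cup over glass beads and filter paper holding 5 mL aqueous test solution (emulsified if needed); germinated 65 h at 28 ± 1 °C under light. Mean above-ground seedling height per cup measured; inhibition percentage derived.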

[2] = system: Brassica rapa subsp. oleifera; assay: Herbicidal activity against Brassica rapa subsp. oleifera assessed as inhibition of root growth at 10 ug/mL at 28 degC
Summary of the method: (§2)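 Rape seeds soaked 4 h in distilled water, then 15 per 6 cm dish on filter paper wetted with 2 mL aqueous test solution (emulsified if needed); germinated 65 h at 28 ± 1 °C in darkness. Mean length of 10 roots per dish measured; percentage inhibition calculated against distilled-water check.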

[3] = system: Brassica rapa subsp. oleifera; assay: Herbicidal activity against Brassica rapa subsp. oleifera assessed as inhibition of root growth at 100 ug/mL at 28 degC; summary of the method: as §2
Sclerotinia sclerotiorum = assay: Fungicidal activity against Sclerotinia sclerotiorum in cucumber plant two seed leaves stage assessed as control efficacy from disease indices at 500 ug/mL at 18 to 30 degC and above 80%RH relative to control; conditions: read-out: GI
Summary of the method: (§3)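 Cucumber seeds germinated (soaked 2 h in water at 50 °C, kept moist 24 h at 28 °C) and grown in 1:1 vermiculite/peat; two-seed-leaf plants sprayed at 500 μg/mL, then inoculated 2 h later by spraying conidial (C. cassiicola, A. citrullina, P. cubensis), bacterial (P. syringae) or mycelial (S. sclerotiorum) suspension. Held 18-30 °C, >80% RH; four repeats; control efficacy = (CK−PT)/CK×100 from disease indices once untreated plants fully symptomatic.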

[4] = system: Pseudoperonospora cubensis; assay: Fungicidal activity against Pseudoperonospora cubensis in cucumber plant two seed leaves stage assessed as control efficacy from disease indices at 500 ug/mL at 18 to 30 degC and above 80%RH relative to control; conditions: read-out: GI; summary of the method: as §3
Ascochyta = assay: Fungicidal activity against Ascochyta […] in cucumber plant two seed leaves stage assessed as control efficacy from disease indices at 500 ug/mL at 18 to 30 degC and above 80%RH relative to control; conditions: read-out: GI; summary of the method: as §3
[5] = system: Pseudomonas amygdali pv. lachrymans; assay: Fungicidal activity against Pseudomonas syringae pv. lachrymans in cucumber plant two seed leaves stage assessed as control efficacy from disease indices at 500 ug/mL at 18 to 30 degC and above 80%RH relative to control; conditions: read-out: GI; summary of the method: as §3
Corynespora cassiicola = assay: Fungicidal activity against Corynespora cassiicola in cucumber plant two seed leaves stage assessed as control efficacy from disease indices at 500 ug/mL at 18 to 30 degC and above 80%RH relative to control; conditions: read-out: GI; summary of the method: as §3
Echinochloa crus-galli [6] = assay: Herbicidal activity against Echinochloa crus-galli (barnyard grass) assessed as inhibition of seedling growth at 10 ug/mL at 28 degC; summary of the method: as §1

Structure (SMILES)	inhibition at 100 µg/mL (Echinochloa crus-galli [1])	inhibition at 10 µg/mL [2]	inhibition at 100 µg/mL [3]	inhibition of growth at 500 µg/mL (Sclerotinia sclerotiorum)	inhibition of growth at 500 µg/mL [4]	inhibition of growth at 500 µg/mL (Ascochyta)	inhibition of growth at 500 µg/mL [5]	inhibition of growth at 500 µg/mL (Corynespora cassiicola)	inhibition at 10 µg/mL (Echinochloa crus-galli [6])
COc1ccc(/C=N/n2c(C(F)(F)F)nn(CN3CCN(Cn4nc(C(F)(F)F)n(/N=C/c5ccc(OC)cc5)c4=S)CC3)c2=S)cc1	25.5%	0%	29.5%	62%	84.5%	89.7%	55.6%	44.1%	5.5%
Cc1cc(C)nc(N2CCN(Cn3nc(C(F)(F)F)n(/N=C/c4ccc(C)c(C)c4)c3=S)CC2)n1	8.7%	6%	20.5%	48.9%	67.8%	82.9%	59.5%	85.9%	0%
Cc1ccnc(N2CCN(Cn3nc(C(F)(F)F)n(/N=C/c4ccccc4)c3=S)CC2)n1	15.3%	0%	12.5%	36.8%	78.6%	62.4%	20.4%	49.2%	8.7%
FC(F)(F)c1nn(CN2CCN(Cn3nc(C(F)(F)F)n(/N=C/c4ccccc4)c3=S)CC2)c(=S)n1/N=C/c1ccccc1	25.1%	0%	35.1%	67.6%	78.9%	25.6%	56.4%	70.9%	16.2%
COc1ccc(/C=N/n2c(C(F)(F)F)nn(CN3CCN(c4ncccn4)CC3)c2=S)cc1	18.6%	53.5%	78.8%	75.3%	79.5%	73.4%	68.1%	73.4%	0%
Cc1ccnc(N2CCN(Cn3nc(C(F)(F)F)n(/N=C/c4ccc(C)c(C)c4)c3=S)CC2)n1	27.8%	0%	11.2%	51.9%	69.5%	70%	22%	38.7%	0%
COc1ccc(C(=CC(=O)N2CCOCC2)c2ccc(Cl)cc2)cc1OC [DIMETHOMORPH]				98.4%	83.8%	98.4%	14%	95.3%	
COc1ccc(/C=N/n2c(C(F)(F)F)nn(CN3CCN(c4nccc(C)n4)CC3)c2=S)cc1	34.3%	0%	30.3%	50.9%	72.5%	67.7%	30.6%	52.8%	15.3%
Cc1ccnc(N2CCN(Cn3nc(C(F)(F)F)n(/N=C/c4ccccc4F)c3=S)CC2)n1	8%	0%	24.4%	52.2%	75.5%	57.8%	62.3%	-5.3%	0%
Cc1cc(C)nc(N2CCN(Cn3nc(C(F)(F)F)n(/N=C/c4ccccc4F)c3=S)CC2)n1	33.2%	67.1%	72.4%	72%	79.2%	83.5%	56.1%	78.7%	17.1%
Cc1ccnc(N2CCN(Cn3nc(C(F)(F)F)n(/N=C/c4ccccc4[N+](=O)[O-])c3=S)CC2)n1	33.9%	0%	0%	32.8%	76.8%	44.3%	44.5%	73.8%	11.5%
COc1ccc(/C=N/n2c(C(F)(F)F)nn(CN3CCN(c4nc(C)cc(C)n4)CC3)c2=S)cc1	29.5%	30.6%	67.7%	62.6%	87.3%	87.6%	50.3%	83.7%	0%
Cc1ccnc(N2CCN(Cn3nc(C(F)(F)F)n(/N=C/c4ccc(Cl)cc4)c3=S)CC2)n1	96.7%	0%	68.6%	70.3%	91.2%	61.3%	21.1%	71.1%	10.2%
Fc1ccccc1/C=N/n1c(C(F)(F)F)nn(CN2CCN(c3ncccn3)CC2)c1=S	15.3%	70.8%	74.5%	47.3%	64.9%	61.3%	45.4%	40.3%	9.9%
Cc1ccc(/C=N/n2c(C(F)(F)F)nn(CN3CCN(Cn4nc(C(F)(F)F)n(/N=C/c5ccc(C)c(C)c5)c4=S)CC3)c2=S)cc1C	28%	0%	27.4%	32.7%	78.7%	26%	36.7%	67.4%	1.5%
CC(C)NC(=O)N1CC(=O)N(c2cc(Cl)cc(Cl)c2)C1=O [IPRODIONE]				97.8%	55.9%	98.4%	38.5%	53.5%	
Fc1ccccc1/C=N/n1c(C(F)(F)F)nn(CN2CCN(Cn3nc(C(F)(F)F)n(/N=C/c4ccccc4F)c3=S)CC2)c1=S	26.6%	0%	4.3%	25.9%	79.9%	86.5%	6.8%	84.7%	10.7%
COc1nc(C)nc(NC(=O)NS(=O)(=O)c2ccccc2Cl)n1 [CHLORSULFURON]	29.9%	76%	80.4%						8.2%
Cc1cc(C)nc(N2CCN(Cn3nc(C(F)(F)F)n(/N=C/c4ccccc4[N+](=O)[O-])c3=S)CC2)n1	10.2%	0%	11.2%	39.3%	77.2%	88.4%	46.5%	87.8%	0%
FC(F)(F)c1nn(CN2CCN(c3ncccn3)CC2)c(=S)n1/N=C/c1ccccc1	0%	49.2%	66.8%	41.7%	66.3%	37.1%	55.8%	56.2%	0%
Cc1cc(C)nc(N2CCN(Cn3nc(C(F)(F)F)n(/N=C/c4ccc(Cl)cc4)c3=S)CC2)n1	36.6%	9.5%	88.5%	38%	91.6%	62.8%	61.5%	94.4%	12.3%
COC(=O)NC(=S)Nc1ccccc1NC(=S)NC(=O)OC [THIOPHANATE METHYL]				83.4%	68.7%	100%	54.2%	78.8%	
